Assay outcomes (PubChem)
Mdm2 ligase inh – blocks human Mdm2 ubiquitin ligase activity; cell-based MDM2 ubiquitination luciferase reporter, 2 h; 0 = plate control, 100 = twice control, blank-subtracted; signal enhancement, % at 5 µM; hit rate 0.11% among 210,000;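 active = signal enhancement of 30% or more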;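 also: luminescence tracks abundance of the self-degrading MDM2-luciferase fusion protein; higher signal means inhibition of MDM2 E3 ligase activity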
Target sequence (Q00987 whole entry, looked up, the tested form may be a part): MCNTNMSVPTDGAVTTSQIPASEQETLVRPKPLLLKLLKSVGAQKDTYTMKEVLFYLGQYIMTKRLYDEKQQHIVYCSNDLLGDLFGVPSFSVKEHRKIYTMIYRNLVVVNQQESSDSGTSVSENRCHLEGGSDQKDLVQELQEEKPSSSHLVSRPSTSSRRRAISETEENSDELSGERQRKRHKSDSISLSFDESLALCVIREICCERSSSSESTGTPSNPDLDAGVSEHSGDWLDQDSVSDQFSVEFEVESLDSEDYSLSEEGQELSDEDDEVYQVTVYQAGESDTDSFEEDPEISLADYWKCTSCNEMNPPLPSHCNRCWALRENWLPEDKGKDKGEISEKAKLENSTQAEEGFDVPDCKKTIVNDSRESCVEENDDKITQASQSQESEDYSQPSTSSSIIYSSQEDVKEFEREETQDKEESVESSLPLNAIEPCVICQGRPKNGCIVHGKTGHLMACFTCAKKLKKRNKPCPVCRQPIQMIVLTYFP
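system = mammalian cells stably expressing self-ubiquitinating, self-degrading MDM2 E3–luciferase fusion | quantity = 2000 cells per well seeded | incubation = 4 h cell settling then 2 h compound exposure, 37 °C | signal = SteadyLite luminescence, 15 min reagent step | benchmarks = plate control and blank wells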
L929 necroptosis – blocks zVAD induced death of L929 cells; L929 zVAD necroptosis rescue, ATP luminescence, 24 h; with zVAD 60 µM; viability rescue, % at 10 µM; hit rate 0.38% among 220,000;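 active = activation, scaled between plate controls, above about 75%, limit read from the data; inactive = activation under that limit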
Dynein transport – dynein cargo transport inhibition | 3617.4 mouse cells, GR-EGFP nuclear translocation imaging; test concentration mostly 20 µM; stimulated with dexamethasone, 1 µM; active compounds read low | hit rate 0.47% among 220,000 | z-score, hits read low;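 active = plate z-score of nuclear minus cytoplasmic receptor signal below a set negative limit, without overly bright fluorescence or cell loss, cut at about -3.5 in these data, passing the limit was not always enough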;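 also: z-score of nuclear minus cytoplasmic ring GR-EGFP intensity difference per well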
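Schedule: 48 h induction, then 1 h compound, then 30 min agonist, 37 °C. Buffer or medium: tetracycline-free induction medium containing charcoal-stripped FBS. Reagent: 1.0 µM final dexamethasone stimulus. Evaluation: nuclear versus cytoplasmic GR-EGFP signal, averaged per well. Signal: high-content fluorescence imaging after fixation.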
TNF necrop inh – TNF-alpha cell death inhibition in Jurkat FADD-/- cells | Jurkat FADD-/- TNF necroptosis rescue, ATP luminescence, 24 h; 0 = TNF only, 100 = no-TNF cells | hit rate 0.068% among 220,000 | activation (protection from cell death), % at 10 µM;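 active = activation, meaning protection from cell death, of at least 50% relative to plate controls; inactive = activation below 50%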;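 also: necroptosis triggered by 40 ng/mL TNF-alpha added together with compound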
Autophagy HCS – modulators of autophagy | MEF GFP-LC3 puncta imaging; test concentration mostly 10 µM | calls only at 10 µM (by protocol) | hit rate 0.98% among 190,000;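 active = percentage of spot-positive cells more than 3 SD above its plate mean, without a fluorescence outlier flag or 80% toxicity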
Hck-Nef inh – inhibitors of human Hck kinase activated by Nef; Recombinant Hck-YEEI plus Nef, Z-Lyte FRET kinase assay; inhibition, % at 20 µM; hit rate 0.68% among 220,000;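 active = Hck-Nef kinase inhibition above about 50%, limit read from the data; inactive = inhibition below that limit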
Hits are given with their value; i = inactive; nt = not tested or not shown; + = active, no number; ! = a repeat was not active. Only some compounds are listed: those with a hit (about 2.4% of all), similar ones and a draw of the others.

SMILES	Mdm2 ligase inh	L929 necroptosis	Dynein transport	TNF necrop inh	Autophagy HCS	Hck-Nef inh
COc1ccc(/C=N/n2c(-c3ccc(C)cc3)n[nH]c2=S)cc1OC	i	i	i	i	nt	i
COC(=O)c1[nH]c2c(c1C)C(=O)CC(c1ccccc1)C2 (configuration not stated)	i	i	i	i	+	i
O=S(=O)(O)c1ccc(N2N=C(c3ccccc3)CC2c2ccccc2)cc1 (configuration not stated)	i	i	i	i	i	85
Cc1c(C(=O)OC2CCCC2)[nH]c2c1C(=O)CC(c1ccco1)C2 (configuration not stated)	i	i	i	i	+	i
COCCN(CCOC)Cc1c(O)ccc2c3c(c(=O)oc12)CCC3	i	i	i	i	i	72.0
Cc1sc2ncnc(OCC(=O)NC3CCS(=O)(=O)C3)c2c1C (configuration not stated)	i	i	i	i	nt	i
CCc1cccc(C)c1NC(=O)CN1C(=O)NC(Cc2ccccc2)C1=O (configuration not stated)	i	i	i	i	i	i
CCc1c(C)c2ccc(O)c(CN(C)C)c2oc1=O	i	i	i	i	i	59.1
CC(C)Oc1ccc(/C=N/NC(=O)C(CSCc2ccccc2)NC(=O)c2ccc([N+](=O)[O-])cc2)cc1 (configuration not stated)	i	i	i	i	+	i
CC(C)CCNC(=O)c1cc2c(s1)-c1ccccc1S(=O)(=O)C2	i	i	i	i	nt	i
CC1CCN(c2c(NCc3ccc(C(=O)N4CCc5ccccc54)cc3)c(=O)c2=O)CC1	i	i	i	i	+	i
Clc1ccc(OCc2noc(-c3ccsc3)n2)c(Cl)c1	i	i	i	i	nt	i
CN(c1ccc(C(=O)NCCSCc2c(F)cccc2Cl)cc1)S(C)(=O)=O	nt	i	i	i	i	i
COc1ccc(OC)c(C2CC(=O)c3c([nH]c(C(=O)OC(C)C)c3C)C2)c1 (configuration not stated)	i	i	i	i	+	i
CCN(CC)c1ccc2c(Cl)cc(=O)oc2c1	i	i	i	i	i	66.4
O=C(N/N=C/c1ccc2c(c1)OCO2)c1ccc(NS(=O)(=O)c2cccs2)cc1	i	i	i	i	i	i
Cc1ccccc1OCC(=O)Nc1ccc(C(N)=O)cc1	i	i	i	i	i	i
CCn1nc(C(=O)Nc2nc3ccc(C)cc3s2)c2ccccc2c1=O	i	i	i	i	+	i
Oc1ccccc1CNc1ccc2c(c1)OCCO2	i	i	i	i	i	i
CCOCCCn1c(=N)c(C(=O)Nc2cc(C)on2)cc2c(=O)n3ccccc3nc21	nt	i	i	i	i	68
CCOC(=O)N1CCc2c(sc(NC(=O)CN3CCOCC3)c2C(=O)Nc2ccccc2)C1	i	i	i	i	+	i
O=C(COC(=O)c1cc[n+]([O-])cc1)Nc1ccc([N+](=O)[O-])cc1	i	i	i	i	i	i
O=C(N/N=C/C(Cl)=C/c1ccc([N+](=O)[O-])cc1)C(=O)Nc1ccc(C(=O)O)cc1	i	i	i	i	nt	75
COC(=O)c1ccc(C)c(NS(=O)(=O)c2ccc(C)c([N+](=O)[O-])c2)c1	i	i	i	i	i	i
CCCCN(CC)Cc1c(O)ccc2c3c(c(=O)oc12)CCC3	i	i	i	i	nt	+
SMILES	Mdm2 ligase inh	L929 necroptosis	Dynein transport	TNF necrop inh	Autophagy HCS	Hck-Nef inh
O=C(CSCc1ccc([N+](=O)[O-])cc1)NC1CCCCCC1	i	i	i	63	i	i
O=C(C1=NN[C@@H]2C(=O)N(Cc3ccccc3)C(=O)[C@H]12)c1ccc(F)cc1	i	i	i	i	nt	i
CCOC(=O)c1sc(NC(=S)NC(=O)c2ccccc2)c(C(=O)OCC)c1C	i	i	i	i	+	i
Cc1ccc(-c2oc3ccccc3c(=O)c2OCC(=O)O)cc1	i	i	i	i	i	i
O=C(Cn1ncc(N2CCCC2)c(Cl)c1=O)c1ccc(Cl)cc1	i	i	i	i	i	i
CCOc1ccc(NC(=O)/C=C/c2ccc(OC)cc2)c([N+](=O)[O-])c1	i	i	i	i	+	i
O=S(=O)(Nc1cc(Sc2ncn[nH]2)c(O)c2ccccc12)c1ccccc1	i	i	i	i	i	i
Cn1cc(/C=N/NC(=O)c2cc3cc(Br)ccc3o2)c2ccccc21	i	i	i	i	nt	i
Cc1cc(Nc2ccc(O)cc2)n2c(nc3ccccc32)c1C#N	i	i	i	i	i	i
NCCCC[C@H](N)c1nnc([C@H](CC(=O)O)NC(=O)C2CCNCC2)o1	nt	i	i	i	i	i
Cc1noc(C)c1C(=O)N1CCC(C(=O)c2ccc(F)cc2F)CC1	i	i	i	i	nt	i
Cc1ccc(-n2ncc(C(=O)Nc3cc(Cl)cc(Cl)c3)c2C2CCNCC2)cc1C	i	i	i	i	+	i
Cc1ccc(CNC(=O)C2CN(S(C)(=O)=O)c3cc(Cl)ccc3O2)cc1 (configuration not stated)	i	i	i	i	i	i
O=C(NC(=S)Nc1ccc(Cc2ccncc2)cc1)c1ccccc1F	i	i	i	i	i	i
Cc1cccc(S(=O)(=O)Nc2ccc(C)c3c2OC(C)(C)C3)c1	i	i	i	i	+	i
O=c1oc2c(CN3CCOCC3)c(O)ccc2c2ccccc12	i	i	i	i	i	i
CCOC(=O)c1c(NC(=S)Nc2ccccc2)sc2c1CCN(CC)C2	51	i	i	i	i	i
CCCCc1cc(=O)oc2c(CN(CC)CC)c(O)c(Cl)cc12	i	i	i	i	i	154.6
N#CCc1c(C#N)c(N)nc(N2CCCC(CO)C2)c1C#N (configuration not stated)	i	i	i	i	+	i
CC(=O)Nc1ccc(Sc2ncccc2C(=O)Nc2cc(Cl)cc(Cl)c2)cn1	i	89	i	i	i	i
CCOC(=O)c1sc(NC(=O)CSc2n[nH]c(-c3ccccc3)n2)c(C#N)c1C	i	i	i	i	+	i
Cn1c(=O)c(C(=O)COC(=O)c2cc(-c3ccco3)nc3ccccc23)c(N)n(CC2CC2)c1=O	nt	i	i	i	i	51
Cc1cc(C)c(S(=O)(=O)/N=C2/C=C(Sc3ncn[nH]3)C(=O)c3ccccc32)cc1C	i	i	-6.6	i	i	i
CN(C)Cc1c(O)ccc2c3c(c(=O)oc12)CCCCC3	i	i	i	i	i	75.9
Cc1ccc(-n2ncc(C(=O)Nc3cc(Cl)ccc3Cl)c2C2CCNCC2)cc1	i	i	i	i	+	i
